Assay outcomes deposited in PubChem BioAssay by several laboratories.
Rows were chosen to be rich in hits. Some 2.1% of all compounds tested hit in one or more screens of this group.
Scp-1 inhibitor: blocks human Scp-1 phosphatase activity; Q9GZU7; Recombinant Scp1, phosphopeptide, malachite green phosphate absorbance; inhibition, % at 20 µM; 0.88% of 340,000 active; AID 493091;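 active means inhibition above about 50% at 20 µM, limit read from the data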
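Test system: SCP-1 phosphatase catalytic domain, residues 76-261 | Compound dosing: One concentration, 20 µM, with 1.0% DMSO | Schedule: 45 min room-temperature reaction, 5 min colour, 30 min stabiliser | Detection: Absorbance at 630 nm | Read-out basis: % inhibition of SCP-1 phosphate liberation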
DNMT1 block: DNMT1 (human) enzyme inhibition. P26358. DNMT1 molecular beacon, Hinp1I cleavage, fluorescence. inhibition (reported as % activation of signal), % at 10 µM. AID 588458. 0.83% of 360,000 active; in the data active means inhibition above about 50%
SUMO1 PPI mod: SUMO1-SIM interaction modulation. SUMO1 binding to a labelled peptide, TR-FRET, 1 h. 0.33% of 360,000 active. P63165. inhibition, % at 20 µM. AID 602429; in the data active means inhibition above about 37%
LMPTP block: LMPTP (human) inhibition; inhibition, % at 20 µM; 0.22% of 360,000 active; P24666; recombinant LMPTP-A, OMFP fluorogenic substrate, fluorescence intensity; AID 651560;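 active means compounds that cut the enzyme signal by at least half of the control window in the single-dose screen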
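test system = LMPTP-A | amount = 0.625 nM LMPTP-A final | reagent = fluorogenic phosphatase substrate OMFP at 400 µM final | incubation = 50 min at room temperature | benchmarks = no-enzyme low control, uninhibited high control | medium = Bis-Tris pH 6.0, DTT, detergent | signal = fluorescence intensity of OMFP turnover product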
GRK2 inh: inhibitors of human GRK2 displacing RNA aptamer. 0.59% of 330,000 active. P25098. bead flow cytometry, FAM-aptamer displacement from GRK2. inhibition of aptamer binding, % at 10 µM;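 active means inhibition of aptamer binding above 40%, roughly 3 SD of noise, on plates passing a quality check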;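 further: median bead fluorescence of bound FAM aptamer so fluorescent compounds give negative values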
Target sequence (P25098 whole entry, looked up): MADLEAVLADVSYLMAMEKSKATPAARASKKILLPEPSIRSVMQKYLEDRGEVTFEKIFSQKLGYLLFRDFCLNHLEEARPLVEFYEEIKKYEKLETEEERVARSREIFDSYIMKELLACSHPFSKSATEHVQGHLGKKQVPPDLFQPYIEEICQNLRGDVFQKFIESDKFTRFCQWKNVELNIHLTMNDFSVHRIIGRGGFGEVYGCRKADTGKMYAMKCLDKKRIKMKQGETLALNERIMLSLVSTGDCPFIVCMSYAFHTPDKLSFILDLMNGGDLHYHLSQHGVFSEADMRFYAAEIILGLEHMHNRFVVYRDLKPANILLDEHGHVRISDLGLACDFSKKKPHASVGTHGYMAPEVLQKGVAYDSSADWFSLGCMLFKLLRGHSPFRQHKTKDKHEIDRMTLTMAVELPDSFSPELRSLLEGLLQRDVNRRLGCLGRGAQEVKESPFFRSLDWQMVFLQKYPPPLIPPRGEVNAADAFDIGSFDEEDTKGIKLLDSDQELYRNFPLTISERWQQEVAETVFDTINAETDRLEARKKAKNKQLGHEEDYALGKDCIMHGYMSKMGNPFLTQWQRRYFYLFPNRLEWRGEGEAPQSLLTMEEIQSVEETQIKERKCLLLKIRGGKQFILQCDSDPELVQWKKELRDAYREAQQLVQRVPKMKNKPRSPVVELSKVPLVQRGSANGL
STEP inh: STEP (human) phosphatase inhibition | P54829 | recombinant STEP, OMFP fluorogenic substrate, fluorescence | inhibition, % at 20 µM | 0.25% of 360,000 active;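 active means inhibition at 20 µM, scaled per plate between control wells, above about 37%, limit read from the data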
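medium = Bis-Tris buffer pH 6.0, 2.5 mM DTT, 0.005% Tween 20 | test system = STEP (striatal-enriched tyrosine phosphatase) enzyme, cell-free | measure = normalized % inhibition | compound dosing = 20 µM, 1% DMSO | also added = 25 µM OMFP | schedule = reaction 20 min, ambient temperature | measured by = fluorescence read at 480 nm ex / 540 nm em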
Numbers stand for hits; i = inactive; nt = not tested or not shown; ! = not confirmed by another sample.

SMILES	Scp-1 inhibitor	DNMT1 block	SUMO1 PPI mod	LMPTP block	GRK2 inh	STEP inh
CCN(CC)C(=O)c1ccc2c(c1)C1C=CCC1C(C(=O)O)N2 (configuration not stated)	i	i	44.9	i	i	i
N#Cc1c(/N=C/c2c(O)n(Cc3ccco3)c(=O)[nH]c2=O)sc2c1CCCC2	i	66.8	i	i	i	i
CCN(CC)C(=O)c1ccc(N(Cc2ccccc2)S(C)(=O)=O)cc1	i	i	i	i	i	i
Cc1cccc(N2C(=O)NC(=O)/C(=C/c3ccc([N+](=O)[O-])o3)C2=O)c1	i	nt	nt	nt	44.0	nt
CCOC(=O)[C@]12Cc3cc(Cl)ccc3[C@H]1N(C1CCCCC1)C(=O)c1cc(OC)ccc12	nt	nt	i	i	nt	nt
CC1Oc2cc3c(-c4c(O)cc(O)c5c(O)c6c(cc45)OC(C)C(C)C6=O)c(O)cc(O)c3c(O)c2C(=O)C1C (configuration not stated)	i	60.4	43.2	i	i	i
CC12C=CC(=O)C=C1CCC1C2C(O)CC2(C)C1CCC2(C)O (configuration not stated)	i	i	i	i	nt	i
c1ccc2oc(-c3ccc4c(c3)CNCc3cnnn3-4)cc2c1	nt	i	i	i	nt	i
COCCCn1c(N)c(C(=O)OCCOC)c2nc3ccccc3nc21	i	i	i	i	i	i
Clc1ccc(C2NCCc3[nH]cnc32)cc1 (configuration not stated)	i	i	40.9	i	i	i
CCn1nc(-c2ccccc2)nc2c(=O)n(C)c(=O)nc1-2	i	i	i	i	54.0	i
O=C(O)c1cccc2c1NC(c1cccc([N+](=O)[O-])c1)C1CC(Sc3ccccc3[N+](=O)[O-])C(Cl)C21 (configuration not stated)	i	85.0	40.8	i	nt	i
O=c1c2ccccc2nc(-c2ccccc2)n1-c1ccccc1	i	i	i	i	i	i
COc1ccc(CCC(=O)N2CCC3(CC2)OCCO3)cc1	i	i	i	i	i	i
NC(N)=N/N=C/c1ccc(N(c2ccccc2)c2ccccc2)cc1	i	i	99.8	i	i	i
O=c1[nH]c2ccccc2n1C1CCN(Cc2ccc(-c3[nH]c4cc5ncnc5cc4nc3-c3ccccc3)cc2)CC1	nt	nt	i	84.3	nt	nt
Cc1onc(-c2c(Cl)cccc2Cl)c1C(=O)Nc1ccc2c(C(F)(F)F)cc(=O)oc2c1	i	i	i	i	i	i
COc1ccc(-n2nnnc2C(CCSC)N2CCC3(CC2)C(=O)NCN3c2ccccc2)cc1 (configuration not stated)	nt	i	i	i	nt	i
CCOC(=O)[C@]1(C#N)[C@@H]2C=CC(C(C)=O)=CN2[C@@H](C(N)=O)[C@@H]1c1ccsc1	i	i	66.7	i	i	i
O=C(NP(=O)(N1CC1)N1CC1)c1cc(I)ccc1I	i	i	i	i	nt	i
C[n+]1c(-c2ccccc2)cc(CCCCc2cc(-c3ccccc3)[n+](C)c(-c3ccccc3)c2)cc1-c1ccccc1	i	i	i	50.3	i	i
CCC(C)NC(=O)c1c(N)n(Cc2ccc3c(c2)OCO3)c2nc3ccccc3nc12 (configuration not stated)	i	i	40.0	i	i	i
Cc1cc(/C=C2/C(=O)NC(=O)N(c3ccccc3)C2=O)c(C)n1-c1ccc(F)cc1	i	i	i	i	i	i
CC1CCN(C(CC(=O)c2ccccc2)C(=O)c2ccccc2)CC1 (configuration not stated)	i	i	i	i	nt	i
CC(C)(C)N1C(=O)NC(=O)/C(=C\c2ccc3c(c2)CCN3CCCCl)C1=O	i	i	i	i	i	i
Cc1cccc(-n2c(O)c(/C=C/C=Nc3ccccc3)c(=O)[nH]c2=O)c1	i	54.9	i	i	i	i
